According to publication PMC4351919 (Journal of biological inorganic chemistry : JBIC : a …, 2014):

Assays:
[1] = Determination of aqueous solubility; type: physicochemical; conditions: Milli-Q water, room temperature
Procedure, shortened: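 Modified OECD method. Saturated solutions made in Milli-Q water at room temperature with repeated ultrasonication. Undissolved material removed through a 0.45 μm filter. Filtrate diluted in 1 % HNO3, and platinum quantified by ICP-MS (RF 1500 W, 194Pt/195Pt monitored, Re internal isotope, 10 replicates) to calculate solubility.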

[2] = Lipophilicity as chromatographic retention factor log kw; type: physicochemical; conditions: RP-HPLC, extrapolated to 0 % MeOH
Procedure, shortened: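 RP-HPLC on a C18 column (4.6 × 250 mm, 5 μm) at 25 °C, 1 ml/min, isocratic 0.1 % TFA(aq)/MeOH, UV 210 nm, with uracil for dead time t0. Each compound run in triplicate at ≥3 MeOH compositions; k = (tR − t0)/t0. log kw obtained by linear extrapolation of log k versus %MeOH to 0 % MeOH.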

[3] = Lipophilicity as n-octanol/water partition coefficient; type: physicochemical; conditions: shake flask
Procedure, shortened: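 Modified OECD shake-flask method. Compound dissolved in water pre-saturated with 1-octanol, and aqueous Pt measured by ICP-MS after dilution in 1 % HNO3. Solution then mixed 1:1 with water-saturated 1-octanol and shaken 1 h. After phase separation, aqueous Pt re-measured; octanol content taken as the loss from the stock to give log Po/w.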

[4] = tested on: murine leukemia model L1210; assay: Cytotoxicity assay; type: cell-based; conditions: read-out: IC50 mean ± SD, L1210; MTT assay, 72 h exposure
Procedure, shortened: (§1)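 Cells (L1210 in RPMI 1640; CT-26 in DMEM/F12; both with 10 % FCS, 37 °C, 5 % CO2) seeded at 2 × 10^3/well and allowed 24 h recovery. 10 mM DMSO stocks serially diluted in medium; final DMSO ≤0.5 %. After 72 h exposure, viability read by MTT (EZ4U). IC50 reported as mean ± SD of at least three independent experiments.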

[5] = tested on: murine colon cancer cell model CT-26; assay: Cytotoxicity assay; type: cell-based; conditions: MTT assay, 72 h exposure; for IC50: read-out: IC50 mean ± SD, CT-26
Procedure, shortened: as §1

[6] = Tissue distribution of platinum after single dose oral administration; type: in vivo, Balb/c mice; conditions: 2 h after single oral dose 40 mg/kg, mice
[7] = type: in vivo, Balb/c mice; conditions: CT-26-bearing mice
[8] = tested on: CH1; conditions: read-out: IC50 (CH1); MTT assay, 96 h exposure; cited from earlier work
[9] = tested on: SW480; conditions: read-out: IC50 (SW480); MTT assay, 96 h exposure; cited from earlier work
[10] = tested on: A549; conditions: read-out: IC50 (A549); MTT assay, 96 h exposure; cited from earlier work
[11] = SEC-ICP-MS study in mice serum after single dose oral administration; type: in vivo; conditions: serum 2 h after single oral dose
Procedure, shortened: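 Balb/c mice dosed orally once at 40 mg/kg (water, 1 % DMSO). Under anesthesia at 2 h, blood taken by heart puncture; serum isolated (3000 rpm, 10 min, twice), stored at −20 °C, then diluted in PBS. SEC on Superdex 200 (10–600 kDa), 100 mmol/l ammonium acetate pH 7.4, 0.7 ml/min, with online ICP-MS Pt trace. References: compounds in PBS, fresh or after 1 and 24 h at 37 °C.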

[12] = tested on: CT-26 cells; assay: Anticancer activity against CT-26 cells in vivo; parameters: species or system Balb/c mice; conditions: CT-26-bearing mice, i.p. days 4, 7, 11, 14; 8.5 mg/kg for 1, 10 mg/kg for 2
Procedure, shortened: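 CT-26 cells (5 × 10^5) injected s.c. into right flank of female Balb/c mice. Test compound given i.p. as freshly prepared aqueous solution on days 4, 7, 11 and 14. Daily distress checks. Tumor size measured regularly by caliper; volume = length × width²/2. Mice sacrificed at day 15, 24 h after last dose.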

[13] = 15 min after oral application, clinical trials; cited from earlier work
[14] = cited from earlier work

SMILES | Aqueous solubility [1] [µg/mL] | Lipophilicity (log kw) [2] | Lipophilicity (log Po/w) [3] | IC50 [4] [µM] | IC50 [5] [µM] | Percentage of platinum amount found in serum relative to the administered platinum dose [6] | Platinum level in serum [6] | IC50 [8] [µM] | IC50 [9] [µM] | IC50 [10] [µM] | also measured
CC[NH][Pt]([Cl])([Cl])([NH]CC)([O]C(=O)CCC(=O)OCC)[O]C(=O)CCC(=O)OCC [Compound 1, (OC-6-33)-dichloridobis((4-ethoxy)-4-oxobutanoato)bis(ethylamine)platinum(IV)] | 1940 ± 20 | 2.87 ± 0.01 | 0.72 ± 0.03 | 1.5 ± 0.4 | 5.7 ± 0.2 | ~ 16 % Pt | ~ 2 μg/ml | 0.061 ± 0.015 | 0.3 ± 0.05 | 1 ± 0.4 | Platinum level in blood pellet [6]: ~ 1 μg/g; Platinum level in kidneys [6]: ~ 4 μg/g; Platinum level in liver [6]: ~ 9 μg/g; Platinum level in lungs [6]: ~ 1 μg/g; Increase of platinum level in tumor at the higher oral dose ([7]; 51.7 vs 34.1 mg/kg p.o., multiple dose): up to 30%
[NH2][Pt]1([NH2])([O]C(=O)CCC(=O)NC2CCCC2)([O]C(=O)CCC(=O)NC2CCCC2)[O]C(=O)C2(CCC2)C(=O)[O]1 [Compound 2, (OC-6-33)-diammine(cyclobutane-1,1-dicarboxylato)bis((4-cyclopentylamino)-4-oxobutanoato)platinum(IV)] | 10200 ± 40 | 2.99 ± 0.06 | 0.77 ± 0.06 | > 50 | > 50 | ~ 1.5 % Pt | ~ 0.15 μg/ml | 15 ± 5 | > 500 | > 500 | Platinum accumulation in all organ samples [6]: less than 0.5 μg/g; Free intact platinum(IV) complex in serum [11]: ~ 5%; In vivo anticancer activity (tumor volume), intraperitoneal application [12]: inactive; Platinum in liver, kidney and serum after i.p. versus oral administration ([7]; 10 mg/kg i.p. vs 40 mg/kg p.o., multiple dose): tenfold higher; Platinum concentrations in all tissues after oral application ([7]; multiple dose p.o. 40 mg/kg, day 15): < 0.5 µg/g
CC(=O)[O][Pt]([NH2])([Cl])([Cl])([NH]C1CCCCC1)[O]C(C)=O [Satraplatin, (OC-6-43)-bis(acetato)amminedichlorido(cyclohexylamine)platinum(IV), reference compound] | 100 ± 10 | 1.49 ± 0.03 | 0.23 ± 0.01 | 2.5 ± 0.2 | 2.9 ± 0.3 | ~ 4 % Pt |  | 0.1 ± 0.02 | 1.5 ± 0.1 | 6.4 ± 0.4 | Fold more active than 1 in CT-26 cells [5]: ~ 2 fold; Times lower platinum concentrations in the investigated tissues than compound 1 [6]: 2-3 times; Presence of intact parent drug in serum [11]: absence of intact satraplatin; Parent drug in patients' plasma ultrafiltrate [13]: no parent drug was detected
N.N.O=C([O-])C1(C(=O)[O-])CCC1.[Pt+2] [carboplatin] |  |  |  |  |  |  |  |  |  |  | Injected dose recovered in urine [14]: ~90%
